In the RNAGym collection of RNA variant scans (doi:10.1126/science.aae0568):
This sample holds only a part of the variants without activity.

B1: tRNA (parent)
chain: GUUCCGUUGGCGUAAUGGUAACGCGUCUCCCUCCUAAGGAGAAGACUGCGGGUUCGAGUCCCGUACGGAACG

Variants of: B1
Assay: yeast fitness relative to wild type (ratio to wild type); higher = fitter; tRNA-Arg(CCU), competitive growth, 37 C, YPD
Procedure, shortened: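 Variants of the tRNA-Arg(CCU) gene, chemically synthesised with a 3% per-site mutation rate at 69 sites, were placed at the native genomic locus in Saccharomyces cerevisiae. The pooled strains were competed in YPD at 37°C for 24 hours in six parallel replicates. Gene amplicons from the start population and from each end population were read by 100-nucleotide paired-end sequencing. Darwinian fitness relative to wild type came from changes in genotype frequencies; genotypes needed ≥ 100 starting reads, and estimates < 0.5 were set to 0.5.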

| Variant | yeast fitness |
| --- | --- |
| GUUCCGUUGGCGUAAUGGUAACGCGUCUCCCUCGUACAGAGAAGACUGCGGGUUCGAGUCCCGUAUGGAACG [C34G A37C G38A C66U] | ≤ 0.5 |
| GUUCCGUUGGCGUAAUGGUAACGCGUCUCCCUCGUAAGGGUAAGAGUGCGGGUUCGUGUCUCGUACGGAACG [C34G A40G G41U C46G A57U C61U] | ≤ 0.5 |
| GUUCCGUUGGCGUAAUGGUAACGCGUCUCCCUCAUAAGGAGAAGACUGCGGGUCCGAGUCCCGUACGGAACG [C34A U54C] | 0.566 |
| GUUCCGUUGGCGUAAUGGUAACGCGUCUCCCUCGUACGGAGAAGACUGCGGGUUCGAGUCCCAUACGGAACG [C34G A37C G63A] | ≤ 0.5 |
| GUUCCGUUGGCGUAAUGGUAACGCGUCUCCCUCGUAAGGAGAAGAUUGUGGGUUCGAGUCCCGUACGGAACG [C34G C46U C49U] | ≤ 0.5 |
| GUUCCGUUGGCGUAAUGGUAACGCGUCUCCCUCGUAAGGAGAAGACUGAGGGUUCGAGGCCCGUACGGAACG [C34G C49A U59G] | 0.547 |
| GUUCCGUUGGCGUAAUGGUAACGCGUCUCCCUCAUAAGGAGAAGACUGCGGGUUCGAGUCCCGAACGGAACG [C34A U64A] | 0.783 |
| GUUCCGUUGGCGUAAUGGUAACGCGUCUCCCUCGUAAGGUGAAGACUGCGGGUUCGAGUCCCGUACGGAACG [C34G A40U] | 0.596 |
| GUUCCGUUGGCGUAAUGGUAACGCGUCUCCCUCGUAAGGCGAAGACUGCGGGUUCGAGUCCCGUACGGAACG [C34G A40C] | 0.636 |
| GUUCCGUUGGCGUAAUGGUAACGCGUCUCCCUCGUAAGGAGGAGACUGCGGGUUCGAGUCCCGUACGGAACG [C34G A42G] | 0.716 |
| GUUCCGUUGGCGUAAUGGUAACGCGUCUCCCUCGUAAGGAGAAGACUGGGGGUUCGAGUCCCGUACGGAACG [C34G C49G] | 0.657 |
| GUUCCGUUGGCGUAAUGGUAACGCGUCUCCCUCGUAAGGAGAAGCCUGCGAGUUCGAGUCCCGUUCGGAACG [C34G A45C G51A A65U] | 0.617 |
| GUUCCGUUGGCGUAAUGGUAACGCGUCUCCCUCGUAAGGAGAAGAUUGCGGGUUCGUGUGCCGUCCGGAACG [C34G C46U A57U C60G A65C] | ≤ 0.5 |
| GUUCCGUUGGCGUAAUGGUAACGCGUCUCCCUCGUAAGGAGAAGACUGCGGGUUCGAGUCCCGUACGGACCG [C34G A70C] | 0.585 |
| GUUCCGUUGGCGUAAUGGUAACGCGUCUCCCUCGUAAGGAGAAGACUGCGGGUUCGAGUCCCGUACGGAGCG [C34G A70G] | 0.586 |
| GUUCCGUUGGCGUAAUGGUAACGCGUCUCCCUCGUAAGGAGAAGACUGCGGGUUCGAGUCCCGUACGGAUCG [C34G A70U] | 0.597 |
| GUUCCGUUGGCGUAAUGGUAACGCGUCUCCCUCGUAAGGAGAUGACUGAGGGUUCGAGUCCCGUACGGAACG [C34G A43U C49A] | 0.737 |
| GUUCCGUUGGCGUAAUGGUAACGCGUCUCCCUCGUAAGGAGAAGACUGCGGGUUAGAGUCCCGUACGGAACG [C34G C55A] | ≤ 0.5 |
| GUUCCGUUGGCGUAAUGGUAACGCGUCUCCCUCAUAAGGAGAAGACCGCGGGUUCGGGUCCCGUUCGGAACG [C34A U47C A57G A65U] | ≤ 0.5 |

| Variant | yeast fitness |
| --- | --- |
| GUUCCGUUGGCGUAAUGGUAACGCGUCUCCCUCGUACGGAGAAGACUGCGGGUUCGAGUACCGUACGGAACG [C34G A37C C60A] | ≤ 0.5 |
| GUUCCGUUGGCGUAAUGGUAACGCGUCUCCCUCGUAAGGGGAAGAGUGAGGGUUCGAGUCCCGUAAGGUACG [C34G A40G C46G C49A C66A A69U] | ≤ 0.5 |
| GUUCCGUUGGCGUAAUGGUAACGCGUCUCCCUCAUAAGGAGAAGACAGCGGGUUCGAGUCCCGUACGAAACG [C34A U47A G68A] | ≤ 0.5 |
| GUUCCGUUGGCGUAAUGGUAACGCGUCUCCCUCGUAAGGAGAAGUCUGCGGGUUCGAGUCCCGUACGCAACG [C34G A45U G68C] | 0.578 |
| GUUCCGUUGGCGUAAUGGUAACGCGUCUCCCUCGUAUGGAGAAGACUGCGGGUUCGAGUCCAGUACGGAACG [C34G A37U C62A] | ≤ 0.5 |
| GUUCCGUUGGCGUAAUGGUAACGCGUCUCCCUCGUAAGGAGGAGACUGCGGGUUCGAGUCCCGUAUGGAACG [C34G A42G C66U] | 1.03 |
| GUUCCGUUGGCGUAAUGGUAACGCGUCUCCCUCGUAAGGAGAAGCCUGCGGGUUCGCGUCCCGUGCGGAACG [C34G A45C A57C A65G] | ≤ 0.5 |
| GUUCCGUUGGCGUAAUGGUAACGCGUCUCCCUCGUAGGGAGAAGACUGCGGGUUCGAGUCCCGUACGGAACG [C34G A37G] | 0.725 |
| GUUCCGUUGGCGUAAUGGUAACGCGUCUCCCUCAUAAGGAGAAGACCGCGAGUUCGAGUCCCGUACGGUACG [C34A U47C G51A A69U] | ≤ 0.5 |
| GUUCCGUUGGCGUAAUGGUAACGCGUCUCCCUCGUAAGGGGAAGACUGCGGGAUCGAGUCCCGUACGCAACG [C34G A40G U53A G68C] | ≤ 0.5 |
| GUUCCGUUGGCGUAAUGGUAACGCGUCUCCCUCGUAAGGAGAAGACUGCGGGUUCGAGUCCCGUUAGGAACG [C34G A65U C66A] | ≤ 0.5 |
| GUUCCGUUGGCGUAAUGGUAACGCGUCUCCCUCGUGAGGAGAAGACUGCGGAUUCGAGUCCCGUAUGGAACG [C34G A36G G52A C66U] | ≤ 0.5 |
| GUUCCGUUGGCGUAAUGGUAACGCGUCUCCCUCGUAAGGAGAAGACUGGGGGUUCGAGUCUCGUACGGGACG [C34G C49G C61U A69G] | 0.567 |
| GUUCCGUUGGCGUAAUGGUAACGCGUCUCCCUCGUAAGGAGAAGCCUGCGGGUUCGCGUCCCGUACGGAACG [C34G A45C A57C] | 0.514 |
| GUUCCGUUGGCGUAAUGGUAACGCGUCUCCCUCGUAAGGAGAAGACUGCGGGUUCGGGUCUCGUACGGAACG [C34G A57G C61U] | ≤ 0.5 |
| GUUCCGUUGGCGUAAUGGUAACGCGUCUCCCUCGUAAGGAGAAGGCUGCGGGUUCGAGUUCCGUACGGUACG [C34G A45G C60U A69U] | ≤ 0.5 |
| GUUCCGUUGGCGUAAUGGUAACGCGUCUCCCUCAUAAGGAGAAGACUGCGGGUUCGAGCCCCGUACGGAACG [C34A U59C] | 0.728 |
| GUUCCGUUGGCGUAAUGGUAACGCGUCUCCCUCGUAAGGAGAAGACUGCGGGUUAGAGUCCCGUACGAAACG [C34G C55A G68A] | ≤ 0.5 |
